Test results reported in publication PMC5723703 (Pharmacology Research & Perspectives, 2017).
Values joined by “and” are separate entries in the source; they are usually repeats but may differ in a detail not shown here. Equal values may be shown once. Read-outs that look alike come from different tables or passages of the source.

Assays:
[1] = molecular target: T1, S1P1 receptor (Homo sapiens, UniProt P21453); assay: Ca2+ mobilization assay; format: cell-based
[2] = test system: Wistar rats; assay: Blood lymphocyte count in rats after oral administration; format: in vivo, rat
[3] = molecular target: T1, S1P1 receptor; format: biochemical
[4] = molecular target: human S1P3 receptor (Homo sapiens, UniProt Q99500); format: biochemical
human S1P3 receptor, sequence (Q99500 whole entry): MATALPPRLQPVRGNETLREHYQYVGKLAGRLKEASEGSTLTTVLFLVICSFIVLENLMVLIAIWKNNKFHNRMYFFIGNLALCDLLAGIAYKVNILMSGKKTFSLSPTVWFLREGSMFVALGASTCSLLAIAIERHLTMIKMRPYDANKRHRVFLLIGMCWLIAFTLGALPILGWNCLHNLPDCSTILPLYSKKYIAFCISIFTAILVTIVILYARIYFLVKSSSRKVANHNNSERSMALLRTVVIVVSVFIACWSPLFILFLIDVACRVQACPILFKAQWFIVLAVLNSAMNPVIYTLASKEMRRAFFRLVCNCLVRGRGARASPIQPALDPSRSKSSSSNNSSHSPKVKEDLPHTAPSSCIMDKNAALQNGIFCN

[5] = molecular target: T1, S1P1 receptor; assay: Ca2+ signaling in CHO cells expressing recombinant human S1P1 receptor; format: cell-based
[6] = test system: Wistar rats; assay: In vivo lung function; parameters: species or system rat; conditions: n = 10
Outline: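 Male Wistar rats (200-250 g), acclimatised at least 7 days, were unrestrained, conscious and breathing spontaneously in whole-body plethysmograph chambers (calibrated with a 5 mL air injection), one rat per chamber. Baseline was recorded for 120 min. Single oral dosing used 0.25% methylcellulose/0.05% Tween 80 vehicle, followed by recording for 6 h.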

[7] = test system: rat mesenteric arteries; assay: Isometric force development, isolated rat mesenteric arteries
Outline: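 After CO₂ euthanasia, two mesenteric artery rings (1.5 mm, 2nd and 3rd branch) were mounted on 20 μm wires in a wire myograph with modified Krebs-Henseleit buffer. Viability was checked with KCl 60 mmol/L. Endothelium was confirmed by acetylcholine (10^-5 mol/L) relaxation of rings precontracted with U46619 (10^-6 mol/L).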

[8] = test system: C57BL/6 mice; assay: Lymphocyte count and plasma concentration in mice; format: in vivo, mouse; conditions: three repeated doses of 6 mg·kg^‐1·day^‐1, day 0 vs day 2 (data not shown)
[9] = Compound concentrations in rat plasma; format: in vivo; conditions: for plasma concentration at time of maximal lymphocyte count reduction (6 hours): rats
[10] = molecular target: T2, human S1P4 receptor (Homo sapiens, UniProt O95977); format: biochemical
T2 sequence (O95977 1-384): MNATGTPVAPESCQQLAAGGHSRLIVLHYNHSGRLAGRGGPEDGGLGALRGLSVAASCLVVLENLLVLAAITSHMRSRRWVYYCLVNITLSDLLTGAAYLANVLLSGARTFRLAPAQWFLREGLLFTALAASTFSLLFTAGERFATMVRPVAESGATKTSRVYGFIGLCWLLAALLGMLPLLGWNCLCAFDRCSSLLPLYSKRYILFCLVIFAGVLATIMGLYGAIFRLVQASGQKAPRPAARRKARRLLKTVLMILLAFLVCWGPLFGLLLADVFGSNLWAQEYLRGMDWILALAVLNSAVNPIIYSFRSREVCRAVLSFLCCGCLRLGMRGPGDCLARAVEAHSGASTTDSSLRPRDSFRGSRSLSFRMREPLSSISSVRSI
Outline: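 Membranes from CHO cells expressing recombinant human S1P4 were used for (35S)-GTPγS binding as a measure of G protein activation. EC50 was fitted with the compound's own maximal response as the top and the no-effect level of the lowest concentration as the bottom.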

[11] = test system: rat trachea; assay: Isometric force development, isolated rat tracheal rings
[12] = molecular target: T3, S1P2 receptor (Homo sapiens, UniProt O95136); assay: Impedance-based analysis of S1P2 receptor signaling in CHO-hS1P2 cells; format: cell-based; conditions: 0.05-5000 nM
T3 sequence (O95136 whole entry): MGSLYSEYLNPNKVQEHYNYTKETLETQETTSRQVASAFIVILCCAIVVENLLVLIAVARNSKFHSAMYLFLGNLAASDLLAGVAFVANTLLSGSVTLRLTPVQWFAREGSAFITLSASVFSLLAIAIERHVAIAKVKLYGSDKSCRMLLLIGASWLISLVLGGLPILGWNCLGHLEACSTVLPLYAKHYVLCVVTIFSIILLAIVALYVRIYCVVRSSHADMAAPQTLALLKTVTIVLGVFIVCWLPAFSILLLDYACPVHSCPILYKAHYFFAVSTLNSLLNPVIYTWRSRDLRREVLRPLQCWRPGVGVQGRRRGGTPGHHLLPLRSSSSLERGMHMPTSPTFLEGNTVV

[13] = test system: spontaneous hypertensive rats; assay: Blood pressure and heart rate by telemetry in conscious SHR; format: in vivo, rat
[14] = molecular target: human S1P5 receptor (Homo sapiens, UniProt Q9H228); format: biochemical
human S1P5 receptor, sequence (Q9H228 whole entry): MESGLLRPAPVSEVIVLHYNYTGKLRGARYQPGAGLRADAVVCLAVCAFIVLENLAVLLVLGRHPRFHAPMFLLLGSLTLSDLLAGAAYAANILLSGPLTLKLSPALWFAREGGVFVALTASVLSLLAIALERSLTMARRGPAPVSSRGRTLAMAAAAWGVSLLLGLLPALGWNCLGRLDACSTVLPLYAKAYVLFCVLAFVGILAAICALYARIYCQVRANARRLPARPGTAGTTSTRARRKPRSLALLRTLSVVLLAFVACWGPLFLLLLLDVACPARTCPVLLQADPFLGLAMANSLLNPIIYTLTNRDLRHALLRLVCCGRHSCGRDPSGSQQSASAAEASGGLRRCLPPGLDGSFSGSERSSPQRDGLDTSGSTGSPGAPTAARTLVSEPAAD

[15] = molecular target: T3, S1P2 receptor; format: biochemical
[16] = test system: human bronchi; assay: Isometric force development, isolated human bronchial rings
[17] = molecular target: T1, S1P1 receptor; format: biochemical; remark: listed apart in the source
[18] = test system: C57BL/6 mice; assay: Mouse MOG33-55 EAE model with spinal cord histopathology; format: in vivo
Outline: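 EAE was induced in 6-week-old female C57BL/6JOlaHsd mice with 150 μg MOG33-55 in CFA, s.c. into both flanks under isoflurane, plus a pertussis toxin boost. Dosing was 6 mg·kg^‐1·day^‐1 or vehicle (0.25% methylcellulose, 0.05% Tween 80) from day 0 or day 14, with daily scoring 0–5. Spinal cords were taken after saline perfusion, formalin-fixed, and 4 μm sections stained with HE and cresyl violet/Luxol fast blue; naïve mice served as controls.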

[19] = EC50 hS1P4, (35S)-GTPγS, CHO membranes, geometric mean, n = 2‐4
[20] = percentage of maximal response induced by 1 or 10 μmol·L^‐1 S1P

T1 sequence (P21453 whole entry): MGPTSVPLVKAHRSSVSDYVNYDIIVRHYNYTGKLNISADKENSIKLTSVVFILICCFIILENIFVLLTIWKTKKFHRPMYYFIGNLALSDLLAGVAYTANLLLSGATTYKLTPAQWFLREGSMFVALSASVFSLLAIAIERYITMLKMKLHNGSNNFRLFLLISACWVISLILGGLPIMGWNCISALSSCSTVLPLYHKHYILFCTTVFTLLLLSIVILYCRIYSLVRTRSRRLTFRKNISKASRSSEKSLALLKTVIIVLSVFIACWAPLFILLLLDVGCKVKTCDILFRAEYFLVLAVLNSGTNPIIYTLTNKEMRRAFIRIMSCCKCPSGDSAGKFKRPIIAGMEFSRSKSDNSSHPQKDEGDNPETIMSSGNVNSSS

In the case of `CCc1cc(-c2noc(-c3cc(OC)nc(C4CCCC4)c3)n2)cc(C)c1OC[C@@H](O)CO` [Cenerimod, (S)‐3‐(4‐(5‐(2‐cyclopentyl‐6‐methoxypyridin‐4‐yl)‐1,2,4‐oxadiazol‐3‐yl)‐2‐ethyl‐6‐methylphenoxy)propane‐1,2‐diol], the EC50 [1] is reported as 1040 nM, the “fold less potent in Ca^2+ signaling than in (35S)‐GTPγS assays” value ([1]; HUVEC) is reported as “approximately 500 fold” and the “single oral dose at which plateau of lymphocyte reduction is reached” value [2] is reported as 1 mg·kg^‐1. For the same molecule, the “time until lymphocyte count returned to predose levels” value ([2]; 1 mg·kg^‐1 single oral dose) was at most 48 h, the “decrease of blood lymphocyte count” value ([2]; 1 mg·kg^‐1 single oral dose, P < .001) was 63 ± 4% and the “blood lymphocyte count after dosing” value ([2]; 1 mg·kg^‐1 single oral dose, from 7900 ± 690 before dosing) was 2900 ± 370 lymphocytes/μL. The “time until lymphocyte count returned to physiological levels after the last dose” value ([2]; 1 mg·kg^‐1·day^‐1 oral for 7 days (data not shown)) was at most 2 days, the “reduction of blood lymphocyte count at 48 hours” value ([2]; 3 mg·kg^‐1 single oral dose) was “more than 40%” and the “time until lymphocyte count returned to physiological levels after the last dose” value ([2]; 3 mg·kg^‐1·day^‐1 oral for 7 days (data not shown)) was at most 4 days. For the same molecule, the “reduction of peripheral blood lymphocyte count after 48 hours” value ([2]; 10 mg·kg^‐1 single oral dose) was 65 ± 3%, the “fold higher potency on the S1P1 receptor compared to the natural ligand S1P” value ([3]; (35S)-GTPγS EC50 ratio) was 16 fold and the Emax ([3]; read-out: E max (%) hS1P1) was 126%. The EC50 [4] was 228 nM, the “fold less active at the S1P3 receptor than S1P” value ([4]; (35S)-GTPγS EC50 ratio) was “at least 2000 fold” and the “fold less active at the S1P3 receptor than pFTY720” value ([4]; (35S)-GTPγS EC50 ratio) was 400 fold. For the same molecule, the Emax ([4]; read-out: E max (%) hS1P3) was 81%, the EC50 [5] was 124 nM and the “Penh (index of bronchoconstriction) vs vehicle” value ([6]; 100 mg·kg^‐1 p.o., 4 hours evaluation period) was “did not increase”. The “contraction of rat mesenteric arteries” value ([7]; 10 μmol·L^‐1, n = 4) was “did not contract”, the compound accumulation [8] was “absence of compound accumulation” and the plasma concentration ([9]; 4 hours after oral administration of 100 mg·kg^‐1, Wistar rats (Penh study)) was 4.4 ± 0.6 μg·mL^‐1. The Tmax ([9]; Wistar, rat, plasma, po) was 3 h, the “plasma concentration at time of maximal lymphocyte count reduction (6 hours)” value ([9]; 1 mg·kg^‐1 single oral dose) was 41 ± 2 ng·mL^‐1 and the “plasma concentration at time of maximal lymphocyte count reduction (6 hours)” value ([9]; 10 mg·kg^‐1 single oral dose) was 869 ± 73 ng·mL^‐1. For the same molecule, the EC50 ([10]; EC50 S1P4 receptor, (35S)-GTPγS, human recombinant receptor) was 2100 nM, the EC50 [10, 19] was 2130 nM and the Emax ([10]; read-out: E max (%) hS1P4) was 123%. For the same molecule, the “contraction of upper and lower rat trachea” value ([11]; highest tested concentration 10 μmol·L^‐1, n = 4) was “complete lack of response”, the “S1P2 receptor agonist activity in more sensitive (cellular) assays” value [12] was “no S1P2 receptor agonist activity” and the “effect on heart rate (HR)” value ([13]; 30 mg·kg^‐1 single oral dose) was “no effect”. For the same molecule, the “decrease of mean arterial blood pressure (MAP)” value ([13]; 30 mg·kg^‐1 single oral dose, 48 hours observation period) was 9 ± 3 mmHg, the EC50 [14] was 36 nM and the “fold less potent on the S1P5 receptor than pFTY720” value ([14]; (35S)-GTPγS EC50 ratio) was 70 fold. For the same molecule, the “fold more potent on the S1P5 receptor than the natural ligand S1P” value ([14]; (35S)-GTPγS EC50 ratio) was “twofold”, the Emax ([14]; read-out: E max (%) hS1P5) was 65% and the EC50 [15] was over 10000 nM. For the same molecule, the “agonist activity on the S1P2 receptor” value ([15]; up to the highest tested concentration (10 μmol·L^‐1)) was “no detectable agonist activity”, the “contraction of human bronchi” value ([16]; 10 μmol·L^‐1) was “no contraction” and the EC50 [17] was 2 nM. The “mice completely protected from disease development” value ([18]; 6 mg·kg^‐1·day^‐1 from day 0 (preventive), n = 8) was “Five out of eight”, the “clinical score reached (maximum reduction), all treated mice” value ([18]; 6 mg·kg^‐1·day^‐1 from day 14 (therapeutic), n = 8) was 0.5 and the “incidence and severity of spinal cord demyelination” value ([18]; preventive or therapeutic regimen, 6 mg·kg^‐1·day^‐1) was “equally reduced”. The “maximal clinical score of the individual mice that developed disease” value ([18]; preventive treatment 6 mg·kg^‐1·day^‐1, three of eight mice) was 2.5 and 3.0 and 0.5 and the “time to reach clinical score of 0.5 after treatment initiation, two mice” value ([18]; therapeutic treatment) was at most 11 days.
With `CCCCCCCCc1ccc(CCC(N)(CO)CO)cc1` [FTY720, reference compound] the “Penh (index of bronchoconstriction) vs vehicle” value ([6]; 3 or 10 mg·kg^‐1 p.o. single dose) was “significant dose‐dependent increases”, the “decrease of heart rate (HR)” value ([13]; 3 mg·kg^‐1 single oral dose) was 26 ± 8 bpm and the “increase of mean arterial blood pressure (MAP)” value ([13]; 3 mg·kg^‐1 single oral dose, 48 hours observation period) was 12 ± 2 mmHg.
With `CCCCCCCCCCCCC/C=C/[C@@H](O)[C@@H](N)COP(=O)(O)O` [S1P, Sphingosine‐1‐phosphate, reference compound] the EC50 [1] was 34 nM, the EC50 [4] was 0.1 nM and the EC50 [10, 19] was 60 nM. The “constriction of lower rat trachea” value ([11]; 1 μmol·L^‐1, in presence of Ca^2+ (2.5 mmol·L^‐1), n = 3) was “induced lower rat trachea constriction”.
In the case of `CCCCCCCOc1ccc(CCC(N)(CO)COP(=O)(O)O)cc1C(F)(F)F` (stereo not drawn) [p-amiselimod (pMT-1303)], the rat trachea constriction ([11]; lower rat trachea, 1 μmol·L^‐1 and 10 μmol·L^‐1) is reported as “induced effective rat trachea constriction”.
In the case of `CCCCCCCCc1ccc(CCC(N)(CO)COP(=O)(O)O)cc1` (stereo not drawn) [pFTY720, reference compound], the “contraction of rat mesenteric arteries” value ([7]; 1, 10 or 100 nmol·L^‐1, n = 4) is reported as “concentration‐dependent contraction”, the “E max (%) hS1P4” value [10, 20] is reported as 109% and the EC50 ([10]; read-out: EC50 hS1P4, (35S)-GTPγS, CHO membranes, geometric mean, n = 2‐4) is reported as 64 nM. For the same molecule, the “contraction of upper and lower rat trachea” value ([11]; 10, 100 or 1000 nmol·L^‐1, n = 4) was “concentration‐dependent contractile response”, the “E max (%) hS1P5” value [14, 20] was 43% and the “E max (%) hS1P2” value [15, 20] was 11%. For the same molecule, the “E max contraction of human bronchi” value ([16]; % of reference contraction to KCl (50 mmol·L^‐1), mean ± SEM, n = 4) was 86.5 ± 20.2% and the “pEC50 contraction of human bronchi” value ([16]; mean ± SEM, n = 4) was 6.4 ± 0.5.
